Compound activity deposited in PubChem by The Scripps Research Institute Molecular Screening Center.
Rows were chosen to be rich in hits. Some 1.9% of all compounds tested hit in one or more screens of this group.
CHRM4 agonist – human M4 muscarinic receptor agonists, primary screen, CHO-K1 cells, Fluo-8 calcium fluorescence | Muscarinic acetylcholine receptor M4 (Homo sapiens), P08173 | CHO-K1 hM4/Gqi5; vehicle 0%, full acetylcholine response 100% | activation, % at 3 µM | 360,000 compounds, 0.14% hits;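 active means activation above the run mean over all test wells plus 3 SD, cut at about 32% in these data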;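 further: peak over basal fluorescence ratio per well then scaled between controls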
CHRM4 antagonist – human M4 muscarinic receptor antagonists, primary screen, CHO cells, Fluo-8 calcium fluorescence; AID 624125, 2012; inhibition, % at 3 µM; CHO-hM4 cells, ACh EC80; 360,000 compounds, 0.73% hits; Muscarinic acetylcholine receptor M4 (Homo sapiens), P08173;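 active means inhibition above its plate's cutoff, the mean inhibition of sample wells plus 3 SD, cut at about 27% in these data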
M5 ag – human M5 muscarinic receptor agonists, primary screen, CHO-K1 cells, Fluo-8 calcium fluorescence. CHO-K1 hM5 cells; 0% DMSO wells, 100% maximal acetylcholine response. Muscarinic acetylcholine receptor M5 (Homo sapiens), P08912. 360,000 compounds, 0.19% hits. activation, % at 3 µM;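 active means activation above the run's mean over test compounds plus 3 SD, cut at about 23% in these data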;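 further: signal is peak over basal fluorescence ratio across the kinetic read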
Target sequence (P08912 whole entry, looked up): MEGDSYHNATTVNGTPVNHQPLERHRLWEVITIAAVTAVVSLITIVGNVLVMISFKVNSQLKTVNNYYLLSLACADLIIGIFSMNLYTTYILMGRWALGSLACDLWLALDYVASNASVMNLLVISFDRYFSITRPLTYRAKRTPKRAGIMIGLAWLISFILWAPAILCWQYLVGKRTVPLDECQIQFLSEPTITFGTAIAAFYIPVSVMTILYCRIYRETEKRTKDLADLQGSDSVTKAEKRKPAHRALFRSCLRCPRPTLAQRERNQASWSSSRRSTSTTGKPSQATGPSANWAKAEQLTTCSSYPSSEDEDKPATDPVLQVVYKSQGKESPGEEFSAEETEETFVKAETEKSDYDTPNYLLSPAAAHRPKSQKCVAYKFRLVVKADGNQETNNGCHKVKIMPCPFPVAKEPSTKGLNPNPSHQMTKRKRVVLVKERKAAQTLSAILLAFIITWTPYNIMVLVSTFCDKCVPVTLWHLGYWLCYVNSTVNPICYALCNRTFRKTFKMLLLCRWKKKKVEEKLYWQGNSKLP
M5 antag – human M5 muscarinic receptor antagonists, primary screen, CHO cells, Fluo-8 calcium fluorescence; CHO-hM5 cells, ACh EC80; inhibition, % at 3 µM; 360,000 compounds, 0.59% hits;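 active means inhibition above a per-plate cutoff, the mean of that plate's test compounds plus 3 SD, cut at about 27% in these data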
CHRM5 PAM – human M5 muscarinic receptor positive allosteric modulators, primary screen, CHO-K1 cells, Fluo-8 calcium fluorescence; Muscarinic acetylcholine receptor M5 (Homo sapiens), P08912; CHO-K1 hM5, ACh EC20 PAM; 0% = ACh EC20, 100% = ACh EC100; activation, % at 3 µM; 360,000 compounds, 0.3% hits;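 active means activation above the run cutoff, the mean activation of all test compounds plus 3 SD, cut at about 18% in these data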
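System: CHO-K1 cell line with stable human muscarinic M5 receptor expression | Also added: EC20 acetylcholine as agonist stimulus | Compound: One concentration, 3 µM final (nominal) | Timing: Fluo-8 loading 80 min at 37 °C plus 30 min room temperature | Measured by: Fluo-8 calcium dye fluorescence, kinetic read | Read-out basis: % activation, ACh-normalized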
CHRM4 PAM – human M4 muscarinic receptor positive allosteric modulators, primary screen, CHO-K1 cells, Fluo-8 calcium fluorescence. Muscarinic acetylcholine receptor M4 (Homo sapiens), P08173. CHO-K1 hM4/Gqi5, ACh EC20; 0% = ACh EC20, 100% = maximal ACh. activation, % at 3 µM. AID 624126, 2012. 360,000 compounds, 0.4% hits;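 active means activation above its plate's cutoff, the mean activation of sample wells plus 3 SD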
Each line names hits and unclear results; the compound was inactive in the other large screens; ! = repeats disagree.

Oc1cccc2oc(=S)[nH]c12	none
CCNC(=O)C1(C)CCCN(C(=O)CCc2cccs2)C1 (centres undefined)	none
Clc1ccc2ccc3cccnc3c2n1	none
COc1ccc2oc(=O)c(C(=O)OCc3ccccc3)cc2c1	none
O=C(Nc1ccccc1)Nc1ccc(-n2ccc(C(F)(F)F)n2)cc1	CHRM4 antagonist 45, M5 antag 51
CCN(CC)c1ncn(Cc2c(Cl)cccc2Cl)c2ncnc1-2	CHRM4 PAM 51.9
Cc1cc(Cl)cc(Cl)c1OCCN1CCCC1	CHRM5 PAM 24
Cc1ccc(NC(=O)c2ccc(Cl)c(S(=O)(=O)N3CCCC3)c2)nc1	none
COc1ccc(S(=O)(=O)Cc2ccc(C(=O)NCCCN(C)c3ccccc3)o2)cc1	CHRM4 antagonist 28
NCC1OC(n2cnc3c(N)ncnc32)CC1O (centres undefined)	none
Cc1ccc(C)n1-c1ccc(C(=O)NCc2ccncc2)cc1	none
Cc1ccc(-n2nc3ccc(N)cc3n2)cc1Cl	none
Cc1c(C)n(CCc2ccccc2)c2ncnc(NCCCN(C)C)c12	none
COc1ccc(S(=O)(=O)NC2CC(C)(C)NC(C)(C)C2)cc1	none
COc1cccc(OC)c1C(=O)Nc1cccc(S(=O)(=O)Nc2ccccc2Cl)c1	none
COc1ccccc1OCCC(=O)OCC(=O)NC(C)c1ccccc1 (centres undefined)	none
CC(C)(C)c1ccc(C(=O)NC(=S)NNC(=O)c2cccs2)cc1	CHRM4 agonist 108.9, M5 ag 46.0
C[C@]12CCC(=O)C=C1CC[C@@H]1[C@@H]2CC[C@@]2(C)[C@H]1CC[C@@]21CCC(=O)O1	CHRM4 antagonist 30.2
Cc1ccc(S(=O)(=O)N(C)C[C@H]2OCCCC[C@@H](C)Oc3ccc(N(C)C)cc3C(=O)N([C@H](C)CO)C[C@@H]2C)cc1	none
Cc1cc(O)ccc1-c1cc(C(=O)NCc2ccc(F)cc2)[nH]n1	M5 ag 33
C[C@H](CO)N1C[C@H](C)[C@@H](CN(C)C(=O)c2ccccc2)OCc2cnnn2CCCC1=O	none
Cc1c(C(=O)OCC(C)(C)CN(C)C)oc2ccccc12	none
CCOC(=O)c1c(S(=O)(=O)NCC(=O)NCc2cccc(C)c2)c(C)n(C)c1C	none
O=C(Nc1ccc(Cl)cc1)Nc1ccccc1CC[N+](=O)[O-]	M5 antag 28.8
COc1ccccc1C(C)NCC(=O)NCc1ccc(C)cc1 (centres undefined)	none
COC(=O)/C=C1\S/C(=N/NC(=O)c2ccc(OC)cc2)NC1=O	M5 antag 30
COC(=O)CNC(=S)NC(=O)c1ccc(C(C)(C)C)cc1	CHRM4 antagonist 26.8
Cc1nn(CC(=O)NCCCc2ccccc2)c(=O)c2cccn12	none
COc1ccc2nc(NC(=O)Nc3ccccc3)sc2c1	CHRM4 antagonist 43
O=C([O-])c1ccccc1-[n+]1c(-c2ccccc2)cc(-c2ccccc2)cc1-c1ccccc1	CHRM4 antagonist 60.6
CC(C)Cc1ccc(C(C)NC(=O)c2ccc(=O)[nH]c2)cc1 (centres undefined)	M5 ag 25
O=C(NCc1cccnc1)C(=O)C1C(=O)Nc2ccccc21 (centres undefined)	CHRM5 PAM 18.2
O=C(CN1C(=O)COc2ccccc21)c1cccc(Cl)c1	CHRM4 antagonist 31
CC(C)(CO)NS(=O)(=O)c1ccc2c(c1)C(=NO)c1cc(S(=O)(=O)NC(C)(C)CO)ccc1-2	CHRM4 PAM 21
Cc1ccc(S(=O)(=O)N2CCCC2)cc1C(=O)Nc1ccc(-n2cnnn2)cc1	none
O=C(Nc1ccc([N+](=O)[O-])cc1)Nc1ccc(Cl)cc1F	M5 antag 40.7
COC(=O)c1cnc(Oc2c(Cl)cc(N)cc2Cl)cc1C(F)(F)F	CHRM5 PAM 19
COc1ccc(S(=O)(=O)CC(=O)Nc2nnc(C(F)(F)F)s2)cc1	none
COCCNC(=O)C1(C)CCCN(C(=O)Cc2ccc3ccccc3c2)C1 (centres undefined)	CHRM4 PAM 17
COc1ccc(/C=C2/C(=O)ON=C2c2ccccc2)cc1OC	CHRM5 PAM 23
N=C1/C(=C/c2coc3ccccc3c2=O)C(=O)N=C2SC(c3ccco3)=NN12	CHRM4 agonist 64, M5 ag 223, M5 antag 53
COc1ccc(CSCCc2n[nH]c(=S)n2-c2ccccc2)cc1	CHRM4 antagonist 48
CCOC(=O)C1=C(Cc2ccc(Cl)cc2)C(=O)c2ccccc2C1=O	CHRM4 antagonist 35
CC(O)[C@H]1CNC(=O)C(=O)N1CCc1cc(C(F)(F)F)cc(C(F)(F)F)c1 (some centres undefined)	M5 antag 42
CC(=O)Nc1ccc(C=C(C#N)c2ccc(C)cc2)cc1	none
CCC1(CC)NC(=O)N(CC(=O)N2CCc3ccccc32)C1=O	CHRM5 PAM 20.4, CHRM4 PAM 18.7
Cc1ccccc1CS(=O)(=O)c1nnc([C@H](CC(C)C)NC(=O)OC(C)(C)C)o1	CHRM4 antagonist 28
COc1ccc(C2CC(c3ccccc3)=NN2c2ccc(S(N)(=O)=O)cc2)cc1 (centres undefined)	none
CCCCN(CC)CCCNC(=O)c1cn(-c2ccc(OC)cc2)c(=O)c2ccccc12	none
O=C1CCCCN1CCCC(=O)N1CCCC(Nc2ccccc2)C1 (centres undefined)	CHRM5 PAM 27
Fc1ccc(-n2c(-c3cc(C4CC4)[nH]n3)n[nH]c2=S)cc1Cl	CHRM5 PAM 19.4
Cc1occc1C(=O)N=Nc1c(O)n(C)c2ccccc12	CHRM4 PAM 29
COc1ccc(C(=O)NNC(=S)NC(=O)C(C)(C)C)cc1	CHRM4 agonist 88, M5 ag 27
CSc1ccc(S(=O)(=O)N(CC(=O)NN=C2CCN(C)CC2)c2ccc(C)cc2)cc1	CHRM5 PAM 23
COc1cc(NC(=O)[C@H]2O[C@@H](n3ccc(N)nc3=O)[C@H](O)[C@@H]2O)cc(OC)c1OC	none
Nc1nc2cc3c(cc2cc1C(=O)NCc1ccc(F)cc1)OCO3	M5 antag 27
CCN1CCN(C(=O)c2cc3c(OC)c(OC)c(OC)cc3[nH]2)CC1	CHRM4 antagonist 61
CCOC(=O)c1c(NC(=O)CSc2nnc(-c3cccnc3)n2Cc2ccco2)sc(C)c1C	CHRM5 PAM 19
CC[C@]12c3[nH]c4cc(-c5ccco5)ccc4c3CCN1C(=O)[C@@H](CC(=O)NCc1ccc(OC)c(OC)c1)C[C@@H]2C(=O)N1CCN(C(=O)c2ccco2)CC1	none
